# In ChEMBL document CHEMBL4513216, “Probing the Open Global Health Chemical Diversity Library for Multistage-Active Starting Points for Next-Generation Antimalarials” (ACS Infect Dis, 2020):
# Experiment: Toxicity liver stage against HepG2, at 10uM
# Assay type: cell-based
# Parameters: test concentration 10 uM, cell line HepG2-A16-CD81EGFP
# Conditions: human, HepG2-A16-CD81EGFP cells; read-out: INHIBITION
# How it was run: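 Uninfected HepG2-A16-CD81EGFP cells, 3 × 10^3 per well, 1536-well, plated on prespotted compound at 10 μM final, parasite-free screening media added to match infected plates; puromycin 10 μM positive, DMSO 0.5% negative; run in parallel with 48 h PbLuc assay at 37 °C, 5% CO2; viability by CellTiter-Glo luminescence, normalized to controls.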
row,Structure (SMILES),cytotoxicity at 10 µM [%]
1,CC(C)c1ccc(CNC(C)c2ccc(S(C)(=O)=O)cc2)cc1 (stereo unspecified),13.9
2,COc1ccc(NC(=O)NCC(O)c2ccc(F)cc2F)c(OC)c1 (stereo unspecified),2.79
3,CCCN1C(=O)[C@@H]2[C@@H](CCN2C(=O)COC)N(Cc2cccs2)C1=O,0.121
4,COCC(=O)N1CCN(C(=O)c2cccs2)C[C@H]1C(=O)OC,-0.655
5,CS(=O)(=O)N1CC[C@H](c2nc3ccc(C(F)(F)F)cc3[nH]2)C1,0.0915
6,Cc1ccc(Cl)cc1NC(=O)Nc1c[nH]c(=O)[nH]c1=O,-7.58
7,CCOCCNC(=O)[C@@H]1CCCN1c1nccc(Nc2ccccc2)n1,2.66
8,CCCC1CN(CC(C)C)C(=O)c2cccnc2O1 (stereo unspecified),3.04
9,CC(C)(CO)Nc1c(NCc2ccccn2)c(=O)c1=O,0.122
10,COc1ccc(NC(=O)c2nc(C)sc2C)cn1,-2.52
11,COCC(=O)Nc1cnc(N2CCN(c3ccccc3)CC2)nc1,-9.87
12,COc1cc(NC(=O)C2CC(=O)N(c3cccc(F)c3)C2)ncn1 (stereo unspecified),-1.73
13,c1coc(CN2CCC3(CC2)COC(COCC2CCOCC2)C3)c1 (stereo unspecified),4.67
14,CC(=O)NCc1noc2c1CN(Cc1cccs1)CC2,-5.18
15,CS(=O)(=O)N1CCCC12CCCN(C(=O)c1ccno1)C2 (stereo unspecified),-172
16,CC(=O)N1CCC2(C1)c1ccccc1S(=O)(=O)N2Cc1ccccc1 (stereo unspecified),-127
17,CC1=Nc2c(c(O)nn2C2CCOCC2)C(c2cccnc2)S1 (stereo unspecified),5.11
18,O=C(NCCc1nccs1)C(c1ccccc1)n1cnnn1 (stereo unspecified),5.28
19,CN(C)C(=O)N1CCc2c(CNc3ncccn3)cncc2C1,-3.55
20,COCC1CN(C(=O)CNC(C)=O)Cc2ncnn2C1 (stereo unspecified),-12.4
21,CCCN1CCN(C(=O)CCn2nc(C(F)(F)F)c(Br)c2C)CC1,-8.71
22,O=C(O)c1cnc(N2CCC(O)CC2)nc1COc1cccc(F)c1,-9.09
23,CCN(CC)CCNC(=O)c1nn(CC)cc1Cl,2.58

row,Structure (SMILES),cytotoxicity at 10 µM [%]
1,CCc1noc(C2CCCCN2C(=O)c2ccn(C3CCCC3)n2)n1 (stereo unspecified),11.8
2,CN(C)CCn1nc(C2CCN(S(=O)(=O)N(C)C)C2)c2cccnc21 (stereo unspecified),-2.15
3,O[C@H]1CN(CCCOc2ccccc2F)CC[C@@]12CCCO2,3.06
4,Nc1ncnc2nc(C3CCN(C(=O)Cc4ccccc4)C3)ccc12 (stereo unspecified),2.65
5,CN(C)c1nccnc1C1CCN(c2cnccn2)CC1,4.58
6,Cc1c[nH]c(C2CCCN(Cc3cccc(C(=O)O)c3)C2)n1 (stereo unspecified),9.59
7,CC(=O)N1CC(C(=O)NCCc2ncc(C)s2)C1,-1.33
8,CC(C)(C)OC(=O)N[C@@H]1C[C@@H](O)CN(C(=O)c2ccc(F)cc2)C[C@H]1O,2.57
9,O=C(CO)N1CCCC(c2cc(C(F)(F)F)[nH]n2)C1 (stereo unspecified),-5.12
10,Cc1cncc(C2CCN(C(=O)CCc3ccnn3C)CC2)n1,-28.8
11,O=C(CC(SC1CCCCC1)C(=O)O)c1ccc(Cl)cc1 (stereo unspecified),3.16
12,CC(CN1CCCC1=O)NC(=O)Nc1ccccc1Cn1cccn1 (stereo unspecified),-1.33
13,OCCOCCN1CCCC1c1cccc(Cl)c1 (stereo unspecified),-1.78
14,N#Cc1ccc(S(=O)(=O)NC(=O)c2ccc3c(c2)COC3)cc1,1.39
15,CC(C)c1cc(NC(=O)Cn2ccc(=O)c3ccccc32)[nH]n1,-146
16,COc1ccccc1CNC(=O)C(C)N1CC(n2nc(C)cc2C)C1 (stereo unspecified),7.54
17,CN(Cc1c(F)cccc1Cl)C(=O)Nc1cnn(CC(N)=O)c1,-6.39
18,Cc1nc(CC(=O)NS(=O)(=O)c2cccc3cnccc23)cs1,5.75
19,Cc1cc(C)cc(N(CCC#N)C(=O)CN2CCCC2c2cccs2)c1 (stereo unspecified),-1.61
20,c1cc(CCN2CCCC2CN2CCCC2)ccn1 (stereo unspecified),-2.35
21,Cc1ccnn1-c1ccc(C(=O)N2CCN(c3cnccn3)CC2)cc1,-2.31
22,Cc1ccn(-c2ccc(N3CCCN(Cc4ccccc4)CC3)nn2)n1,9.31
23,O=C(c1cccnc1-n1cncn1)N1CCC(Nc2ccccc2)CC1,7.1

row,Structure (SMILES),cytotoxicity at 10 µM [%]
1,CN(CCc1cccs1)C(=O)Nc1cnn(CC2CCCO2)c1 (stereo unspecified),-2.66
2,Cc1nc(CC(=O)N2CCOC(c3nc(C(C)(C)C)n[nH]3)C2)cs1 (stereo unspecified),4.06
3,COc1cccc(CCNC(=O)NC(C)C)c1O,2.27
4,c1ccc(NCc2ccc(Cn3ccnc3)cc2)nc1,70.9
5,CCC(NC(=O)NCc1cccc(N(C)C)n1)c1ccccc1OC (stereo unspecified),29.1
6,COCCN1CCN(CC(=O)N(C)Cc2cccc(F)c2)CC1C (stereo unspecified),-151
7,Cc1nnc(N2CCCC2)c(C(N)=O)c1C,7.19
8,CC(CO)CNC(=O)c1cc2cccc(F)c2o1 (stereo unspecified),8.13
9,NC(=O)CN(C(=O)C1Cc2cc(Cl)ccc2O1)C1CCCC1 (stereo unspecified),10.1
10,Cc1cc(NC(=O)N(Cc2ccc(C#N)cc2)C(C)C)no1,-17
11,CN(Cc1nnc(C2CC2)n1C)S(=O)(=O)c1ccccc1C#N,14.9
12,CCn1cc(CNC2CCN(c3c(F)cccc3F)C2)cn1 (stereo unspecified),-2.93
13,CCc1nsc(NC2CCOC3(CCCC3)C2)n1 (stereo unspecified),13
14,CCOc1ccc(C#N)cc1NC(=O)N1CCC(N2CCCC2)C1 (stereo unspecified),-7.35
15,CC(C)c1nnc2n1CCN(C(=O)c1ccc3c(c1)COC3)C2,-6.22
16,CC(C)n1c(C2CCCN(CCS(C)(=O)=O)C2)nc2ccccc21 (stereo unspecified),-10.4
17,NC(=O)C1CCN(Cn2nc(-c3ccc(F)cc3)oc2=O)CC1,-19.6
18,CC(=O)N1C[C@@H]2CN(S(=O)(=O)C3CC3)CCO[C@@H]2C1,-107
19,CC(C)NC(=O)[C@@H]1C[C@@H](N)CN1C(=O)CCSCc1ccc(F)cc1,-3.43
20,COc1ccc(CCN2CC(c3nc(CSC)no3)CCC2=O)cc1 (stereo unspecified),3.11
21,Cn1cccc1C(=O)N1CCCn2nc(CCC(=O)NC3CC3)cc2C1,5.45
22,O=C(Cn1ncc(N2CCCC2)cc1=O)Nc1ccc2nccnc2c1,1.83
23,Cn1cnnc1SCC(=O)NC1CC(=O)N(CCc2cccc(Cl)c2)C1 (stereo unspecified),2.3

row,Structure (SMILES),cytotoxicity at 10 µM [%]
1,Cc1n[nH]c(C)c1CCN(C)C(=O)c1ccc(CCC(C)(C)O)cc1,6.15
2,O=C(NCc1cnn2cccnc12)C1CC2(CCNCC2)CN1 (stereo unspecified),-8.32
3,O=C(CCNC(=O)c1ccccc1F)NCCNc1cccnc1,-7.55
4,O=C(c1ccc(Cl)cc1F)N1CCC(Cn2cc(CO)nn2)CC1,-1.36
5,CN1CCN(C[C@@H]2CN(C(=O)CC3CCCCC3)C[C@@H]2CO)CC1,-8.76
6,COCc1ccc(C(=O)N2CCC(c3nccn3CC3CC3)CC2)o1,-2.81
7,CC(C)(C)N1CC(C(=O)N2CCN(CCn3cncn3)CC2)CC1=O (stereo unspecified),-5.14
8,C[C@@H]1CN(S(=O)(=O)N2CCCCCC2)C[C@@]1(O)C1CCC1,17.6
9,COc1ccc2c(=O)n(CC3CC3)ccc2c1OC,12.8
10,COCCN1CCC(CN(CC2CCCO2)C(=O)CCC(F)(F)F)CC1 (stereo unspecified),2.13
11,Cc1cc(C)c2ncn(CCC(C)O)c(=O)c2c1 (stereo unspecified),2.1
12,CC(=O)N1CCC(NCc2cccnc2N(C)Cc2ccccc2)CC1,-14.1
13,CN(CC(=O)N1CCC(Cc2cccc(C(N)=O)c2)C1)C1CCCC1 (stereo unspecified),-7.92
14,CCn1cc(S(=O)(=O)NC2CCCN(CCCc3ccccc3)C2)cn1 (stereo unspecified),8.08
15,CCn1c(CN(C)C)nnc1C1CCN(Cc2ccccc2)CC1,-11.6
16,Cc1ccc(C(NC(=O)CC2CCN(C(C)C)CC2)C(=O)O)cc1 (stereo unspecified),-9.99
17,CCN(c1ccc(C(=O)N2CCCC2)cc1)S(=O)(=O)CC,-9.75
18,CCOC(=O)CCNC(=O)c1nc(OCC)ccc1Cl,-7.6
19,NC(=O)c1cnn2c1NCC(CNCCCc1ccccc1)C2 (stereo unspecified),-9.24
20,COCCN1CCN(Cc2cccc(OCC(N)=O)c2)CC1C (stereo unspecified),2.43
21,CCCn1nc2c(cc1=O)CN(CCCN1CCCC1=O)CC2,-6.49
22,c1cc(CN2CCN(Cc3cscn3)CC2)cs1,2.45
23,Cc1nc2cc(-c3nccn3C)nn2c(N2CCCC(O)C2)c1C (stereo unspecified),2.92

row,Structure (SMILES),cytotoxicity at 10 µM [%]
1,c1cncc(CNc2cncc(C3CCCN3)n2)c1 (stereo unspecified),9.93
2,c1cncc(CNCc2cccs2)c1,10.1
3,NC(=O)CCc1cccc(C2CCNCC2)n1,-3.28
4,O=C(C[C@@H]1COC[C@H]2CN(C(=O)c3ccccn3)C[C@@H]12)N1CCCC1,-104
5,O=C(Cc1ccccc1)N1CCC2(CC1)COCCN2CC1CC1,-78.5
6,CCOC(=O)[C@]12CCCN(Cc3ccco3)C[C@H]1CN(S(C)(=O)=O)C2,6.86
7,c1cncc(CN2CCc3ncnc(C4CC4)c3CC2)c1,-129
8,CC(=O)N1CCCC2(CCC(=O)N2Cc2cccnc2)C1 (stereo unspecified),7.59
9,Cc1ccc(CN2CCC[C@]3(C(=O)O)CN(C)C[C@@H]3C2)s1,-106
10,CCCS(=O)(=O)N1C[C@@H]2COC[C@]2(CN2CCOCC2)C1,1.86
11,Cc1ccc(CN2C[C@@H]3COC[C@H](NS(C)(=O)=O)[C@@H]3C2)o1,0.415
12,Clc1ccccc1CN1CCc2nc(C3CCCNC3)ncc2C1 (stereo unspecified),-19.7
13,CN(C)CC(=O)N1CCc2ncnc(-c3cncnc3)c2CC1,-2.42
14,CN(C)CCN1CCO[C@H]2CN(C(=O)c3ccsc3)C[C@H]21,3
15,COc1ncccc1C(=O)N1CC[C@]2(C[C@@H](Oc3cccnc3)CO2)C1,4.43
16,Cc1cccc(CN2CCc3ncnc(C)c3CC2)n1,-17.4
17,COCCN1CCC2(COCc3cnc(-c4ccccc4)nc32)C1 (stereo unspecified),-111
18,O=C(N[C@@H]1CN(Cc2ccccc2)C[C@@H]2CCCO[C@@H]21)C1CC1,-6.12
19,CN(C)C(=O)N1C[C@H]2CC[C@@H](C1)N(C(=O)CCCn1cncn1)C2,-12.2
